Results on ten compounds are retold here after ChEMBL document CHEMBL1123795, “Inhibitors of dopamine beta-hydroxylase. 3. Some 1-(pyridylmethyl)imidazole-2-thiones” (J Med Chem, 1987).

A word on the IC50: it is the concentration needed to halve the response being measured. Low values mean greater potency, high ones weaker potency. By inhibition is commonly meant the percentage by which the read-out fell short of the control.

Test [1] has as its system Rattus norvegicus. Briefly: Antihypertensive activity was determined by decrease in blood pressure response in spontaneously hypertensive rat was determined after intraperitoneal administration at a dose of 50 mg/kg. The class given is functional. In short, it runs like this:
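SHR received a single 50 mg/kg ip dose given as a solution in 20% DMF. Blood pressure was read 2 h after dosing, and the reduction (±SEM) was expressed relative to vehicle-dosed control animals.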

Test [2] concerns Rattus norvegicus. Description: Percent increase in DA/NE ratio was determined from assay of DA and NE in the mesenteric artery of spontaneously hypertensive rat after two doses for 50 mg/kg peroral administration. Type of test: functional. Particulars: route oral. In short, it runs like this:
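SHR received two 50 mg/kg doses 18 h apart as suspensions in a 5% PEG 400, 1% methocel vehicle. DA and NE were then assayed in mesenteric artery. The percent change in DA/NE ratio (±SEM) was expressed relative to vehicle-dosed controls.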

The target in test [3] is T1, Dopamine beta-hydroxylase (Rattus norvegicus, UniProt Q05754).
T1 sequence (Q05754 whole entry): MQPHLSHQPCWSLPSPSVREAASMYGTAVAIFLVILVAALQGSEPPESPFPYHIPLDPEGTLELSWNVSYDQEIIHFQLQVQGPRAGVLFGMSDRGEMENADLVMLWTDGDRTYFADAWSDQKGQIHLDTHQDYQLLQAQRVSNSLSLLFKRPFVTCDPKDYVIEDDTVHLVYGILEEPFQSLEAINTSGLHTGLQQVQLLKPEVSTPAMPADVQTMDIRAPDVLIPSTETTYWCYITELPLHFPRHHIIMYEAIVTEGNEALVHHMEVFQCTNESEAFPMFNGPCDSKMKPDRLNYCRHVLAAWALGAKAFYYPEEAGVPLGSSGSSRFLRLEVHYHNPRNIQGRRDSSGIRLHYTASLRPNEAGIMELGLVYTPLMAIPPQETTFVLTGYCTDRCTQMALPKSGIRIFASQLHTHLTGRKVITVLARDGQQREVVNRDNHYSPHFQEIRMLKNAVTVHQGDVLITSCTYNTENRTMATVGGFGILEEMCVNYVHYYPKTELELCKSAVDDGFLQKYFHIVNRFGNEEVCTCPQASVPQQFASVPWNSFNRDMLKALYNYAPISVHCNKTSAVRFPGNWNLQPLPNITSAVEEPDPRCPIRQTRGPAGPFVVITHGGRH

For test [4], the target named is T1, Dopamine beta-hydroxylase. Description: Inhibition of Dopamine beta hydroxylase in spontaneously hypertensive rats; Value ranges from 76-220.
For test [5], the target named is T1, Dopamine beta-hydroxylase. Description: Inhibition of Dopamine beta hydroxylase in spontaneously hypertensive rats; Value ranges from 21-35.
Test [6] addresses T2, Dopamine beta-hydroxylase (Rattus norvegicus) (UniProt Q05754).
T2 sequence (whole entry): T1 sequence (Q05754 whole entry)
Description: Inhibition of Dopamine beta hydroxylase in spontaneously hypertensive rats at a concentration of 10e-4. In outline:
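The DBH assay was run in vitro, with percent inhibition of product formation versus control measured at 10⁻⁴ M compound.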

For test [7], the target named is T1, Dopamine beta-hydroxylase. Briefly: Inhibition of Dopamine beta hydroxylase in spontaneously hypertensive rats; Value ranges from 1.3-4.6.
In test [8] the target is T1, Dopamine beta-hydroxylase. Description: Inhibition of Dopamine beta hydroxylase in spontaneously hypertensive rats; Value ranges from 89-121.
In test [9] the target is T1, Dopamine beta-hydroxylase. Briefly: Inhibition of Dopamine beta hydroxylase in spontaneously hypertensive rats; Value range from 8.9-13.
The target of test [10] is T1, Dopamine beta-hydroxylase. Briefly: Inhibition of Dopamine beta hydroxylase in spontaneously hypertensive rats; Value ranges from 0.4-1.1.

With `Fc1cc(F)cc(Cn2cc[nH]c2=S)c1`, the “Decrease in blood pressure” value with Rattus norvegicus [1] turned out to be 50 mmHg. Also, the Increase with Rattus norvegicus [2] stood at 407%. The compound further came in with an IC50 in test [3] of 1.2 µM.

For `Sc1nccn1Cc1ccccn1`, it took 131 µM to reach half-maximal inhibition in test [4] (IC50). The “Decrease in blood pressure” value in the test on Rattus norvegicus [1] worked out at 35 mmHg. In the test on Rattus norvegicus [2], the Increase turned out to be 141%.

With `Oc1ccc(Cn2ccnc2S)nc1`, the “Decrease in blood pressure” value in the test with Rattus norvegicus [1] is on record as 22 mmHg. For the same compound, in test [5], half-maximal inhibition (IC50) required 27 µM.

As for `Sc1nccn1Cc1ccncc1`, the inhibition in test [6] stood at 17%. Besides, the “Decrease in blood pressure” value in the test on Rattus norvegicus [1] worked out at 38 mmHg. Also, the Increase in the test with Rattus norvegicus [2] was found to be 49%.

`COc1ccc(Cn2ccnc2S)cn1` came in with an inhibition in test [6] of 17%.

Regarding `Oc1ccc(Cn2cc[nH]c2=S)cc1`, in test [7], the IC50 was found to be 2.6 µM. Also, the “Decrease in blood pressure” value with Rattus norvegicus [1] is listed as 22 mmHg. For the same compound, the Increase with Rattus norvegicus [2] is recorded as 95%.

In turn, `Sc1nccn1Cc1cccnc1` gave an IC50 in [8] of 104 µM. Besides, the “Decrease in blood pressure” value in the test on Rattus norvegicus [1] came out at 34 mmHg. Besides, in the test with Rattus norvegicus [2], the Increase is given as 52%.

Compound `Oc1ccc(Cn2ccnc2S)cn1` yielded an inhibition in test [6] of 7%.

Take `S=c1[nH]ccn1Cc1ccccc1`: in [9], it took 11 µM to reach half-maximal inhibition (IC50).

The compound `CCCCc1ccc(C(=O)O)nc1` [FUSARIC ACID] showed an IC50 in test [10] of 0.7 µM. Further, the “Decrease in blood pressure” value with Rattus norvegicus [1] is given as 54 mmHg. Moreover, the Increase in the test with Rattus norvegicus [2] worked out at 80%.
